In ChEMBL document CHEMBL1649165, “Activity profile in vitro of micafungin against Spanish clinical isolates of common and emerging species of yeasts and molds” (2009):
Values after ≈ are worked out from the molar mass of the structure shown.

What was measured:
Type in all cases: functional
Candida parapsilosis = assay: Antimicrobial activity against Candida parapsilosis by broth microdilution method; settings: Lodderomyces parapsilosis
In short: (§1)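 Clinical isolates from human patients, tested by broth microdilution using the AFST-EUCAST reference procedure for fermentative yeasts. The MIC was read per that reference method.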

Candida tropicalis = assay: Antimicrobial activity against Candida tropicalis by broth microdilution method; in short: as §1
Nakaseomyces glabratus = assay: Antimicrobial activity against Candida glabrata by broth microdilution method; in short: as §1
[1] = tested on: Meyerozyma guilliermondii; assay: Antimicrobial activity against Candida guilliermondii by broth microdilution method; in short: as §1
Diutina rugosa = assay: Antimicrobial activity against Candida rugosa by broth microdilution method; in short: as §1
Debaryomyces hansenii = assay: Antimicrobial activity against Candida famata by broth microdilution method; in short: as §1
Wickerhamomyces anomalus = assay: Antimicrobial activity against Candida pelliculosa by broth microdilution method; settings: Hansenula anomala; in short: as §1
Candida metapsilosis = assay: Antimicrobial activity against Candida metapsilosis by broth microdilution method; settings: Lodderomyces metapsilosis; in short: as §1
Candida orthopsilosis = assay: Antimicrobial activity against Candida orthopsilosis by broth microdilution method; settings: Lodderomyces orthopsilosis; in short: as §1
[2] = tested on: Kazachstania pintolopesii; assay: Antimicrobial activity against Candida pintolopesii by broth microdilution method; settings: Arxiozyma pintolopesii; in short: as §1
Yarrowia lipolytica = assay: Antimicrobial activity against Yarrowia lipolytica by broth microdilution method
Rhodotorula mucilaginosa = assay: Antimicrobial activity against Rhodotorula mucilaginosa by broth microdilution method
In short: (§2)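 Nonfermentative yeast clinical isolates (Rhodotorula, Trichosporon) tested by broth microdilution. The EUCAST yeast recommendations were followed strictly, with one minor modification to improve growth. MIC was read as the endpoint.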

Trichosporon inkin = assay: Antimicrobial activity against Trichosporon inkin by broth microdilution method; in short: as §2
Trichosporon dermatis = assay: Antimicrobial activity against Trichosporon dermatis by broth microdilution method; settings: Cutaneotrichosporon dermatis; in short: as §2
Trichosporon jirovecii = assay: Antimicrobial activity against Trichosporon jirovecii by broth microdilution method; settings: Cutaneotrichosporon jirovecii; in short: as §2
Ustilago = assay: Antimicrobial activity against Ustilago spp by broth microdilution method
Rhodotorula glutinis = assay: Antimicrobial activity against Rhodotorula glutinis by broth microdilution method; in short: as §2
Trichosporon domesticum = assay: Antimicrobial activity against Trichosporon mycotoxinivorans by broth microdilution method; settings: Apiotrichum domesticum
In short: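 Spanish human clinical isolates were tested as nonfermentative yeasts by broth microdilution. The method strictly followed the EUCAST recommendations, with a minor modification to improve growth, and the read-out was the MIC.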

Trichosporon = assay: Antimicrobial activity against Trichosporon spp. by broth microdilution method; in short: as §2
Aspergillus fumigatus = assay: Antimicrobial activity against Aspergillus fumigatus by broth microdilution method
In short: (§3)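 Clinical mould isolates, tested by broth microdilution using the AFST-EUCAST reference method for filamentous fungi. For echinocandins, the endpoint was the minimum effective concentration: the lowest drug concentration giving aberrant hyphal growth, read with an inverted microscope.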

Aspergillus terreus = assay: Antimicrobial activity against Aspergillus terreus by broth microdilution method; in short: as §3
Aspergillus flavus = assay: Antimicrobial activity against Aspergillus flavus by broth microdilution method; in short: as §3
Aspergillus nidulans = assay: Antimicrobial activity against Aspergillus nidulans by broth microdilution method; in short: as §3
Aspergillus ustus = assay: Antimicrobial activity against Aspergillus ustus by broth microdilution method; in short: as §3
Aspergillus = assay: Antimicrobial activity against Aspergillus spp. by broth microdilution method; in short: as §3
Penicillium = assay: Antimicrobial activity against Penicillium spp. by broth microdilution method
In short: (§4)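 Filamentous fungus clinical isolates tested by the AFST-EUCAST reference broth microdilution method for moulds. For echinocandins, the endpoint was the minimum effective concentration: the lowest drug concentration giving aberrant hyphal growth, read with an inverted microscope.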

Fusarium proliferatum = assay: Antimicrobial activity against Fusarium proliferatum by broth microdilution method; in short: as §3
Fusarium verticillioides = assay: Antimicrobial activity against Fusarium verticillioides by broth microdilution method; in short: as §4
Paecilomyces variotii = assay: Antimicrobial activity against Paecilomyces variotii by broth microdilution method; in short: as §4
Acremonium sp. = assay: Antimicrobial activity against Acremonium sp.by broth microdilution method; in short: as §3
Trichoderma = assay: Antimicrobial activity against Trichoderma spp. by broth microdilution method; in short: as §4
[3] = Antimicrobial activity against Hormographiella aspergillata by broth microdilution method; settings: Coprinopsis cinerea; in short: as §4
Fusarium equiseti = assay: Antimicrobial activity against Fusarium equiseti by broth microdilution method; in short: as §3
Coprinellus domesticus = assay: Antimicrobial activity against Hormographiella verticillata by broth microdilution method; in short: as §4
Alternaria alternata = assay: Antimicrobial activity against Alternaria alternata by broth microdilution method; in short: as §3
Exophiala dermatitidis = assay: Antimicrobial activity against Exophiala dermatitidis by broth microdilution method
Hortaea werneckii = assay: Antimicrobial activity against Hortaea werneckii by broth microdilution method
Cladosporium = assay: Antimicrobial activity against Cladosporium spp. by broth microdilution method; in short: as §3
[4] = tested on: Cladophialophora bantiana; assay: Antimicrobial activity against Cladophialophora bantiana by broth microdilution method; in short: as §3
Rhizopus arrhizus = assay: Antimicrobial activity against Rhizopus oryzae by broth microdilution method; in short: as §4
Mucor = assay: Antimicrobial activity against Mucor spp.by broth microdilution method; in short: as §4
[5] = tested on: Cunninghamella bertholletiae; assay: Antimicrobial activity against Cunninghamella bertholletiae by broth microdilution method; in short: as §3
[6] = Antimicrobial activity against Rhizopus microsporus by broth microdilution method; in short: as §4
Saksenaea vasiformis = assay: Antimicrobial activity against Saksenaea vasiformis by broth microdilution method; in short: as §4
Beauveria bassiana = assay: Antimicrobial activity against Beauveria bassiana by broth microdilution method; in short: as §3

Structure (SMILES): C[C@@H](c1ncncc1F)[C@](O)(Cn1cncn1)c1ccc(F)cc1F [VORICONAZOLE]
- MIC50 (Candida parapsilosis): 0.02 mg/L (≈ 0.0573 µM)
- MIC90 (Candida parapsilosis): 0.02 mg/L (≈ 0.0573 µM)
- MIC50 (Candida tropicalis): 0.03 mg/L (≈ 0.0859 µM)
- MIC90 (Candida tropicalis): 0.12 mg/L (≈ 0.344 µM)
- MIC50 (Nakaseomyces glabratus): 0.12 mg/L (≈ 0.344 µM)
- MIC90 (Nakaseomyces glabratus): 1 mg/L (≈ 2.86 µM)
- MIC50 [1]: 0.12 mg/L (≈ 0.344 µM)
- MIC90 [1]: > 8 mg/L
- MIC50 (Diutina rugosa): 0.12 mg/L (≈ 0.344 µM)
- MIC90 (Diutina rugosa): > 8 mg/L
- MIC50 (Debaryomyces hansenii): 0.12 mg/L (≈ 0.344 µM)
- MIC90 (Debaryomyces hansenii): > 8 mg/L
- MIC50 (Wickerhamomyces anomalus): 0.12 mg/L (≈ 0.344 µM)
- MIC90 (Wickerhamomyces anomalus): > 8 mg/L
- MIC50 (Candida metapsilosis): 0.12 mg/L (≈ 0.344 µM)
- MIC90 (Candida metapsilosis): > 8 mg/L
- MIC50 (Candida orthopsilosis): 0.12 mg/L (≈ 0.344 µM)
- MIC90 (Candida orthopsilosis): > 8 mg/L
- MIC50 [2]: 0.12 mg/L (≈ 0.344 µM)
- MIC90 [2]: > 8 mg/L
- MIC50 (Yarrowia lipolytica): 0.5 mg/L (≈ 1.43 µM)
- MIC90 (Yarrowia lipolytica): 2 mg/L (≈ 5.73 µM)
- MIC50 (Rhodotorula mucilaginosa): 4 mg/L (≈ 11.5 µM)
- MIC90 (Rhodotorula mucilaginosa): > 8 mg/L
- MIC50 (Trichosporon inkin): 0.06 mg/L (≈ 0.172 µM)
- MIC90 (Trichosporon inkin): 0.12 mg/L (≈ 0.344 µM)
- MIC50 (Trichosporon dermatis): 0.5 mg/L (≈ 1.43 µM)
- MIC90 (Trichosporon dermatis): > 8 mg/L
- MIC50 (Trichosporon jirovecii): 0.5 mg/L (≈ 1.43 µM)
- MIC90 (Trichosporon jirovecii): > 8 mg/L
- MIC50 (Ustilago): 0.5 mg/L (≈ 1.43 µM)
- MIC90 (Ustilago): > 8 mg/L
- MIC50 (Rhodotorula glutinis): 0.5 mg/L (≈ 1.43 µM)
- MIC90 (Rhodotorula glutinis): > 8 mg/L
- MIC50 (Trichosporon domesticum): 0.5 mg/L (≈ 1.43 µM)
- MIC90 (Trichosporon domesticum): > 8 mg/L
- MIC50 (Trichosporon): 0.5 mg/L (≈ 1.43 µM)
- MIC90 (Trichosporon): > 8 mg/L
- MIC50 (Aspergillus fumigatus): 0.5 mg/L (≈ 1.43 µM)
- MIC90 (Aspergillus fumigatus): 1 mg/L (≈ 2.86 µM)
- MIC50 (Aspergillus terreus): 1 mg/L (≈ 2.86 µM)
- MIC90 (Aspergillus terreus): 2 mg/L (≈ 5.73 µM)
- MIC50 (Aspergillus flavus): 1 mg/L (≈ 2.86 µM)
- MIC90 (Aspergillus flavus): 2 mg/L (≈ 5.73 µM)
- MIC50 (Aspergillus nidulans): 0.25 mg/L (≈ 0.716 µM)
- MIC90 (Aspergillus nidulans): 1 mg/L (≈ 2.86 µM)
- MIC50 (Aspergillus ustus): 0.25 mg/L (≈ 0.716 µM)
- MIC90 (Aspergillus ustus): > 8 mg/L
- MIC50 (Aspergillus): 0.25 mg/L (≈ 0.716 µM)
- MIC90 (Aspergillus): > 8 mg/L
- MIC50 (Penicillium): 2 mg/L (≈ 5.73 µM)
- MIC90 (Penicillium): 8 mg/L (≈ 22.9 µM)
- MIC50 (Fusarium proliferatum): 8 mg/L (≈ 22.9 µM)
- MIC90 (Fusarium proliferatum): 8 mg/L (≈ 22.9 µM)
- MIC50 (Fusarium verticillioides): 8 mg/L (≈ 22.9 µM)
- MIC90 (Fusarium verticillioides): > 8 mg/L
- MIC50 (Paecilomyces variotii): 1 mg/L (≈ 2.86 µM)
- MIC90 (Paecilomyces variotii): > 8 mg/L
- MIC50 (Acremonium sp.): 4 mg/L (≈ 11.5 µM)
- MIC90 (Acremonium sp.): > 8 mg/L
- MIC50 (Trichoderma): 4 mg/L (≈ 11.5 µM)
- MIC90 (Trichoderma): > 8 mg/L
- MIC50 [3]: 4 mg/L (≈ 11.5 µM)
- MIC90 [3]: > 8 mg/L
- MIC50 (Fusarium equiseti): 4 mg/L (≈ 11.5 µM)
- MIC90 (Fusarium equiseti): > 8 mg/L
- MIC50 (Coprinellus domesticus): 4 mg/L (≈ 11.5 µM)
- MIC90 (Coprinellus domesticus): > 8 mg/L
- MIC50 (Alternaria alternata): 4 mg/L (≈ 11.5 µM)
- MIC90 (Alternaria alternata): > 8 mg/L
- MIC50 (Exophiala dermatitidis): 0.06 mg/L (≈ 0.172 µM)
- MIC90 (Exophiala dermatitidis): > 8 mg/L
- MIC50 (Hortaea werneckii): 0.06 mg/L (≈ 0.172 µM)
- MIC90 (Hortaea werneckii): > 8 mg/L
- MIC50 (Cladosporium): 0.06 mg/L (≈ 0.172 µM)
- MIC90 (Cladosporium): > 8 mg/L
- MIC50 [4]: 0.06 mg/L (≈ 0.172 µM)
- MIC90 [4]: > 8 mg/L
- MIC50 (Rhizopus arrhizus): > 8 mg/L
- MIC90 (Rhizopus arrhizus): > 8 mg/L
- MIC50 (Mucor): > 8 mg/L
- MIC90 (Mucor): > 8 mg/L
- MIC50 [5]: > 8 mg/L
- MIC90 [5]: > 8 mg/L
- MIC50 [6]: > 8 mg/L
- MIC90 [6]: > 8 mg/L
- MIC50 (Saksenaea vasiformis): > 8 mg/L
- MIC90 (Saksenaea vasiformis): > 8 mg/L
- MIC50 (Beauveria bassiana): 4 mg/L (≈ 11.5 µM)
- MIC90 (Beauveria bassiana): > 8 mg/L
